Columns and labels:
[1] = system: DLD1 isogenic KRAS^WT/G13D (KRAS MUT) and KRAS^WT/− (KRAS WT) colorectal cancer cells; experiment: proliferation assay, cell viability by CellTiterGlo; format: cell-based; conditions: 72 hours, Fig. 1A
[2] = system: DLD1 isogenic KRAS^WT/G13D (KRAS MUT) and KRAS^WT/− (KRAS WT) colorectal cancer cells; experiment: analysis of mitotic cells by flow cytometry; format: cell-based; conditions: 100 nmol/L, 24 hours, Fig. 1B
[3] = system: HCT116 KRAS-mutant colorectal cancer xenograft model; experiment: HCT116 xenograft in Balb/c nude mice; format: in vivo; conditions: 42 days
In short: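 Female Balb/c nude mice aged 6–9 weeks, inoculated subcutaneously with 5 million HCT116 cells and randomized at 100–150 mm3. Groups received vehicle, oral test compound (0.5% methylcellulose + 0.1% Tween80 suspension), an i.p. chemotherapy agent in saline, or the combination for 42 days. Tumor volume and body weight were measured twice weekly. Mean ± SEM, n=7–8/group.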

[4] = phase Ib safety: onvansertib-related AEs; format: in vivo, human; conditions: all dose levels
In short: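 Oral test compound was dose-escalated (3+3 design; 12, 15, 18 mg/m2) on days 1–5 and 15–19 of 28-day cycles. It was given with FOLFIRI and bevacizumab 5 mg/kg i.v. on days 1 and 15. Patients receiving ≥1 dose were evaluable. AEs were graded by NCI CTCAE v4.03, investigators assigned causality, and data were summarized descriptively.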

[5] = phase Ib pharmacokinetics, plasma, day 5 of cycle 1, LC/MS-MS; format: in vivo, human
In short: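 Oral test compound was given on days 1–5 and 15–19 of 28-day cycles with FOLFIRI/bevacizumab. Blood was drawn on cycle 1 day 5 at predose and at 1, 2, 3, 4, 8, 24, 48 and 72 h postdose. Plasma drug concentrations were measured by LC/MS-MS, and pharmacokinetic parameters were calculated from these.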

[6] = cited from earlier work

CN1CCN(c2ccc(OC(F)(F)F)c(Nc3ncc4c(n3)-c3c(c(C(N)=O)nn3CCO)CC4)c2)CC1 [onvansertib]
cell death in DLD1 KRAS MUT cells compared with KRAS WT cells [1]: increased
mitotic arrest in DLD1 KRAS MUT cells compared with KRAS WT cells [2]: increased
tumor growth compared with the vehicle-treated group ([3]; oral, 45 mg/kg, daily): significantly reduced tumor growth
G3/G4 neutropenia, patients [4]: 28%
diarrhea, patients [4]: 50%
fatigue, patients [4]: 44%
nausea, patients [4]: 50%
number of onvansertib-related G3 or G4 AEs [4]: 15
vomiting, patients [4]: 22%
AUC0–24 ([5]; 12 mg/m^2, mean ± SD): 2,020 ± 880 ng/mL.hours
Cmax ([5]; 12 mg/m^2, mean ± SD): 163 ± 82 ng/mL
Tmax ([5]; 12 mg/m^2, mean ± SD): 5.29 ± 8.32 h
t1/2 ([5]; 12 mg/m^2, mean ± SD): 13.8 ± 2.1 h
AUC0–24 ([5]; 15 mg/m^2, mean ± SD): 1,520 ± 650 ng/mL.hours
Cmax ([5]; 15 mg/m^2, mean ± SD): 169 ± 64 ng/mL
Tmax ([5]; 15 mg/m^2, mean ± SD): 1.80 ± 0.84 h
t1/2 ([5]; 15 mg/m^2, mean ± SD): 13.9 ± 4.3 h
AUC0–24 ([5]; 18 mg/m^2, mean ± SD): 2,290 ± 730 ng/mL.hours
Cmax ([5]; 18 mg/m^2, mean ± SD): 191 ± 25 ng/mL
Tmax ([5]; 18 mg/m^2, mean ± SD): 2.40 ± 1.20 h
t1/2 ([5]; 18 mg/m^2, mean ± SD): 13.8 ± 2.3 h
terminal half-life in plasma ([5]; all dose levels): around 14 hours
human half-life ([6]; oral): approximately 24 hours
dose-limiting toxicities (DLT) ([6]; single agent, 6, 12, and 24 mg/m^2/day for 5 out of 21 days): no dose-limiting toxicities

CCc1c2c(nc3ccc(OC(=O)N4CCC(N5CCCCC5)CC4)cc13)-c1cc3c(c(=O)n1C2)COC(=O)[C@]3(O)CC [irinotecan, reference compound]
tumor growth compared with the vehicle-treated group ([3]; intraperitoneally, 5 mg/kg, twice a week): significantly reduced tumor growth

— publication PMC11094418 (Clinical Cancer Research, 2024)
